8 compounds from ChEMBL document CHEMBL1955847, “2-Morpholinoisoflav-3-enes as flexible intermediates in the synthesis of phenoxodiol, isophenoxodiol, equol and analogues: vasorelaxant properties, estrogen receptor binding and Rho/RhoA kinase pathway inhibition” (Bioorg Med Chem, 2012) can be followed below.

For experiment [1], the target named is T1, Estrogen receptor (Rattus norvegicus, UniProt P06211).
T1 sequence (P06211 whole entry): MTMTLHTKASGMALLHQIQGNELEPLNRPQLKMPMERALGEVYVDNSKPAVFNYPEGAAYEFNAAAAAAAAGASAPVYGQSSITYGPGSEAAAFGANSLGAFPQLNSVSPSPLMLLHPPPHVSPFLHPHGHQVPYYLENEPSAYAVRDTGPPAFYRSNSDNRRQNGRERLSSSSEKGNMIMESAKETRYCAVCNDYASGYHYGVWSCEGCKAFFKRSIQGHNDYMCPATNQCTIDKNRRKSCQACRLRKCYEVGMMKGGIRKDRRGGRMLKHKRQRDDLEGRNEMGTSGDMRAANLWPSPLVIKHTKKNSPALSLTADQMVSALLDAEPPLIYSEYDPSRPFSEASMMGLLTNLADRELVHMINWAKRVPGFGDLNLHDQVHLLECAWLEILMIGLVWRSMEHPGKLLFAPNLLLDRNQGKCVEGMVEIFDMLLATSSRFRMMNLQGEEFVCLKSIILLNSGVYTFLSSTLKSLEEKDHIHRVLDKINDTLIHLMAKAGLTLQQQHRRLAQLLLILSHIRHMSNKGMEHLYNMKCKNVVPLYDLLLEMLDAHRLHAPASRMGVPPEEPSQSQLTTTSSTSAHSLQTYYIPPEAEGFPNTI
The experiment is described as follows: Displacement of [3H]estradiol from rat uterine cytosolic estrogen receptor. The method, boiled down:
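Rat uterine cytosol incubated with 0.2 nM [3H]-estradiol in 10 mM Tris (pH 7.4, 1.5 mM EDTA, 10% w/v glycerol, 1 mM PMSF), with and without ICI 182,780 to define binding. Compounds were made from 10 mM DMSO stocks and diluted into buffer, giving 0.1% v/v DMSO at the top concentration and in all lower dilutions.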

The test system of experiment [2] is Aorta. The experiment is described as follows: Vasorelaxant activity in Sprague-Dawley rat thoracic aorta assessed as inhibition of phenylephirne-induced contraction. The experiment is classed as functional, tissue-based. The method, boiled down: (§1)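 Aortic rings 2–3 mm long from male Sprague-Dawley rats were bathed in Krebs-bicarbonate at 37 °C, pH 7.4, aerated with 95% O2/5% CO2, and equilibrated 1 h at 1 g resting tension. Rings were maximally contracted with KPSS (122.7 mM KCl) and re-equilibrated, then given submaximal phenylephrine. Endothelium was checked with acetylcholine, and cumulative concentration-response curves were run. DMSO was at most 0.1%. n = 3–5.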

The test system of experiment [3] is Aorta. The experiment is described as follows: Vasorelaxant activity in Sprague-Dawley rat thoracic aorta assessed as inhibition of U46619-induced GTP RhoA level at 100 uM pretreated for 30 mins measured after 45 mins by spectrometric analysis. Format: functional, tissue-based. The method, boiled down:
(§2)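 Male Sprague-Dawley thoracic aortic rings were denuded of endothelium and pretreated 30 min with compound, flavone or vehicle, then contracted with 30 nM U46619. Rings were snap-frozen in liquid N2 and homogenized in lysis buffer, then spun at 12,000g for 15 min at 4 °C. Supernatant was run in a RhoA G-LISA with HRP detection and absorbance read at 490 nm. Triplicate.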

Experiment [4] deals with Aorta. The experiment is described as follows: Vasorelaxant activity in Sprague-Dawley rat thoracic aorta assessed as inhibition of U46619-induced vascular tension at 100 uM pretreated for 30 mins. Format: functional, tissue-based. The method, boiled down: (§3)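 Male Sprague-Dawley thoracic aortic rings were held in Krebs-bicarbonate at 37 °C, pH 7.4, gassed with 95% O2/5% CO2. Rings were pretreated 30 min with compound or vehicle, then contracted with 30 nM U46619, and vascular tension was recorded. Final DMSO was 0.1%. n = 2, run in duplicate.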

Experiment [5] concerns Aorta. The experiment is described as follows: Vasorelaxant activity in Sprague-Dawley rat thoracic aorta assessed as inhibition of U46619-induced vascular tension at 300 uM pretreated for 30 mins. Format: functional, tissue-based. The method, boiled down:
as §3

The test system of experiment [6] is Aorta. The experiment is described as follows: Vasorelaxant activity in Sprague-Dawley rat thoracic aorta assessed as inhibition of U46619-induced GTP RhoA level at 300 uM pretreated for 30 mins measured after 45 mins by spectrometric analysis. The experiment is classed as functional, tissue-based. The method, boiled down:
as §2

The test system of experiment [7] is Aorta. The experiment is described as follows: Vasorelaxant activity in Sprague-Dawley rat thoracic aorta assessed as inhibition of phenylephirne-induced contraction in presence of 0.1 uM estrogen receptor antagonist ICI 182780. The experiment is classed as functional, tissue-based.
The subject of experiment [8] is Aorta. The experiment is described as follows: Vasorelaxant activity in Sprague-Dawley rat thoracic aorta assessed as inhibition of phenylephirne-induced contraction at highest concentration. The experiment is classed as functional, tissue-based. The method, boiled down: as §1

Active and inactive are the calls of the source. No cut-off for these calls is given here. A value given as a limit tells only on which side of the number the result lay.

As to `Oc1ccc(C2COc3ccccc3C2)cc1` (stereo unspecified), the IC50 in experiment [1] was 7.59 µM. Besides, the Activity entry in experiment [2] is “Dose-dependent effect”. For the same compound, the result in experiment [3] and in experiment [4] was Active.

The compound `Oc1ccc(C2=COc3cc(O)ccc3C2)cc1` [ISOPHENOXODIOL] had an IC50 in experiment [1] of 0.234 µM. The Activity entry in experiment [2] was “Dose-dependent effect”.

`C[C@]12CC[C@@H]3c4ccc(O)cc4C[C@@H](CCCCCCCCC[S+]([O-])CCCC(F)(F)C(F)(F)F)[C@H]3[C@@H]1CC[C@@H]2O` (stereo partly specified) [FULVESTRANT] showed an IC50 in experiment [1] of 0.00589 µM. That is a single-digit nanomolar value.

With `Oc1ccc(C2=Cc3ccc(O)cc3OC2)cc1` [IDRONOXIL], in experiment [1], the IC50 is 0.661 µM. Moreover, in experiment [2], the Activity entry was “Dose-dependent effect”. The outcome in experiment [3] and in experiment [4] was Active.

Turning to `Oc1ccc(C2COc3cc(O)ccc3C2)cc1` (racemic), the IC50 in experiment [1] is 1.66 µM. In addition, in experiment [2], the Activity result is “Dose-dependent effect”. For the same compound, the result in experiment [3] and in experiment [4] was Active.

Turning to `O=c1cc(-c2ccccc2)oc2ccccc12`, the outcome in experiment [5] and in experiment [6] was Active.

As for `c1ccc(C2COc3ccccc3C2)cc1` (stereo unspecified), the result in experiment [7] was inactive. The outcome in experiment [8], in experiment [3] and in experiment [4] was Active. The compound further yielded a pIC50 in experiment [1] of more than 5.

`Oc1ccc2c(c1)OCC(c1ccccc1)C2` (stereo unspecified): in experiment [1], the IC50 is 3.63 µM. Besides, the Activity entry in experiment [2] is “Dose-dependent effect”. In addition, the result in experiment [3] and in experiment [4] was Active.
